Measured values taken from ChEMBL document CHEMBL1127450, “Synthesis and antiviral activity evaluation of some aminoadamantane derivatives” (1994).
Converted amounts (≈) assume the structure as drawn.

Tests used:
Type in all cases: functional
HeLa [1] = experiment: Tested for minimum inhibitory concentration required to cause a microscopically detectable alteration of normal cell morphology by 50% on HeLa cell line; settings: Homo sapiens
Summary of the method: (§1)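 HeLa (human epithelial), MDCK (Madin-Darby canine kidney) or Vero (African green monkey kidney) cells were scored by microscopy. The value is the minimum concentration that causes a detectable alteration of normal cell morphology. Values are averages of at least two separate experiments.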

CCRF-CEM [2] = experiment: Tested for minimum inhibitory concentration required to reduce virus-induced cytopathicity by 50% on CEM cell line infected with HIV-2 virus; settings: Homo sapiens
Vero [3] = experiment: Tested for minimum inhibitory concentration required to reduce virus-induced cytopathicity by 50% on vero cell line infected with sindbis virus; settings: Chlorocebus sabaeus
Summary of the method: (§2)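 HeLa (human epithelial), MDCK (Madin-Darby canine kidney) or Vero (African green monkey kidney) cells were infected with the stated virus. The value is the concentration that reduces virus-induced cytopathicity by 50%. Values are averages of at least two separate experiments.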

MDCK [4] = experiment: Tested for minimum inhibitory concentration required to reduce virus-induced cytopathicity by 50% on MDCK cell line infected with influenza A virus; settings: Canis lupus familiaris; summary of the method: as §2
HeLa [5] = experiment: Tested for minimum inhibitory concentration required to reduce virus-induced cytopathicity by 50% on HeLa cell line infected with RSV virus; settings: Homo sapiens; summary of the method: as §2
HEF [6] = experiment: Tested for minimum inhibitory concentration required to reduce virus-induced cytopathicity by 50% on HEF cell line infected with HSV-2 virus; settings: Homo sapiens
Summary of the method: (§3)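 Human embryonic skin-muscle fibroblasts (HEF) were infected with the stated virus. The value is the concentration that reduces virus-induced cytopathicity by 50%. Values are averages of at least two separate experiments.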

HEF [7] = experiment: Tested for minimum inhibitory concentration required to reduce virus-induced cytopathicity by 50% on HEF cell line infected with vaccinia virus; settings: Homo sapiens; summary of the method: as §3
HeLa [8] = experiment: Tested for minimum inhibitory concentration required to reduce virus-induced cytopathicity by 50% on HeLa cell line infected with polio 1 virus; settings: Homo sapiens; summary of the method: as §2
Vero [9] = experiment: Tested for minimum inhibitory concentration required to reduce virus-induced cytopathicity by 50% on vero cell line infected with parainfluenza 3 virus; settings: Chlorocebus sabaeus; summary of the method: as §2
MDCK [10] = experiment: Tested for minimum inhibitory concentration required to cause a microscopically detectable alteration of normal cell morphology by 50% on MDCK cell line; settings: Canis lupus familiaris; summary of the method: as §1
HEF [11] = experiment: Tested for minimum inhibitory concentration required to reduce virus-induced cytopathicity by 50% on HEF cell line infected with HSV-1 virus; settings: Homo sapiens; summary of the method: as §3
HEF [12] = experiment: Tested for minimum inhibitory concentration required to cause a microscopically detectable alteration of normal cell morphology by 50% on HEF cell line; settings: Homo sapiens
Summary of the method: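 Human embryonic skin-muscle fibroblasts (HEF) were used. The value is the minimum concentration that causes a microscopically detectable alteration of normal cell morphology. Values are averages of at least two separate experiments.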

HEF [13] = experiment: Tested for minimum inhibitory concentration required to reduce virus-induced cytopathicity by 50% on HEF cell line infected with vesicular stomatitis virus; settings: Homo sapiens; summary of the method: as §3
HEF [14] = experiment: Tested for minimum inhibitory concentration required to reduce virus-induced cytopathicity by 50% on HEF cell line infected with thymidine kinase-deficient herpes simplex virus type 1 (TK-HSV-1); settings: Homo sapiens; summary of the method: as §3
Vero [15] = experiment: Tested for minimum inhibitory concentration required to reduce virus-induced cytopathicity by 50% on vero cell line infected with coxsackie B4 virus; settings: Chlorocebus sabaeus; summary of the method: as §2
Vero [16] = experiment: Tested for minimum inhibitory concentration required to reduce virus-induced cytopathicity by 50% on vero cell line infected with Reo 1 virus; settings: Chlorocebus sabaeus; summary of the method: as §2
Vero [17] = experiment: Tested for minimum inhibitory concentration required to cause a microscopically detectable alteration of normal cell morphology by 50% on vero cell line; settings: Chlorocebus sabaeus; summary of the method: as §1
MDCK [18] = experiment: Tested for minimum inhibitory concentration required to reduce virus-induced cytopathicity by 50% on MDCK cell line infected with influenza B virus; settings: Canis lupus familiaris; summary of the method: as §2
CCRF-CEM [19] = experiment: Tested for minimum inhibitory concentration required to reduce virus-induced cytopathicity by 50% was evaluated on CEM cell line infected with HIV-1 virus; settings: Homo sapiens
HEF [20] = experiment: Tested for minimum inhibitory concentration required to reduce […] by 50% on HEF cell line; settings: Homo sapiens
Summary of the method: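 Human embryonic lung fibroblasts (HEF) were used for cell proliferation. The value is the concentration that reduces cell proliferation by 50%. Values are averages of at least two separate experiments.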

Vero [21] = experiment: Tested for minimum inhibitory concentration required to reduce virus-induced cytopathicity by 50% on vero cell line infected with semliki forest virus; settings: Chlorocebus sabaeus; summary of the method: as §2
CCRF-CEM [22] = experiment: Tested for minimum inhibitory concentration required to reduce virus-induced cell viability by 50% on CEM cell line; settings: Homo sapiens
Vero [23] = experiment: Tested for minimum inhibitory concentration required to cause a microscopically detectable alteration of normal cell morphology by 50% on Vero cell line; settings: Chlorocebus sabaeus; summary of the method: as §1
HeLa [24] = experiment: tested for minimum inhibitory concentration required to cause a microscopically detectable alteration of normal cell morphology by 50% on HeLa cell line; settings: Homo sapiens; summary of the method: as §1

Row | Compound | MIC50 (CCRF-CEM [2]) [µg/mL] | MIC50 (Vero [3]) [µg/mL] | MIC50 (MDCK [4]) [µg/mL] | MIC50 (HeLa [5]) [µg/mL] | MIC50 (HEF [6]) [µg/mL] | MIC50 (HEF [7]) [µg/mL] | MIC50 (HeLa [8]) [µg/mL] | MIC50 (Vero [9]) [µg/mL] | MIC50 (MDCK [10]) [µg/mL] | MIC50 (HEF [11]) [µg/mL] | MIC50 (HEF [12]) [µg/mL] | MIC50 (HEF [13]) [µg/mL] | MIC50 (HEF [14]) [µg/mL] | MIC50 (Vero [15]) [µg/mL] | MIC50 (Vero [16]) [µg/mL] | MIC50 (MDCK [18]) [µg/mL] | MIC50 (CCRF-CEM [19]) [µg/mL] | MIC50 (HEF [20]) [µg/mL] | MIC50 (Vero [21]) [µg/mL] | MIC50 (CCRF-CEM [22]) [µg/mL] | other results
1 | C1CNC2(C1)C1CC3CC(C1)CC2C3 (stereo not given) | > 40 | > 200 | > 30 | > 200 | > 200 | > 200 | > 200 | > 200 | > 200 | 200 (≈ 1050 µM) | ≥ 400 | > 200 | > 200 | > 200 | > 200 | > 200 | > 40 | > 50 | > 200 | 100 (≈ 523 µM) | MIC50 (HeLa [1]): > 200 µg/mL; MIC50 (Vero [17]): ≥ 400 µg/mL
2 | NC1CC12C1CC3CC(C1)CC2C3 (stereo not given) | > 8 | > 40 | 30 (≈ 169 µM) | 30 (≈ 169 µM) | > 20 | > 20 | > 20 | > 40 | 100 (≈ 564 µM) | > 20 | 40 (≈ 226 µM) | > 20 | > 20 | > 40 | > 40 | > 100 | > 8 | 80 (≈ 451 µM) | > 40 | 32 (≈ 180 µM) | MIC50 (HeLa [1]): 40 µg/mL (≈ 226 µM); MIC50 (Vero [23]): 100 µg/mL (≈ 564 µM)
3 | CN(C)CC1CC12C1CC3CC(C1)CC2C3 (stereo not given) | > 40 | > 70 | > 40 | 40 (≈ 182 µM) | > 20 | > 20 | > 70 | > 70 | 70 (≈ 319 µM) | > 20 | 40 (≈ 182 µM) | > 20 | > 20 | > 70 | > 70 | > 100 | > 40 | 95 (≈ 433 µM) | > 70 | 23 (≈ 105 µM) | MIC50 (HeLa [1]): 100 µg/mL (≈ 456 µM); MIC50 (Vero [17]): 100 µg/mL (≈ 456 µM)
4 | CN(C)C1CC12C1CC3CC(C1)CC2C3 (stereo not given) | > 200 | > 400 | 6 (≈ 29.2 µM) | > 200 | > 200 | > 200 | > 400 | 100 (≈ 487 µM) | 100 (≈ 487 µM) | > 200 | ≥ 400 | > 200 | > 200 | > 400 | 400 (≈ 1950 µM) | > 100 | > 200 | > 200 | > 400 | > 200 | MIC50 (HeLa [1]): ≥ 400 µg/mL; MIC50 (Vero [17]): > 400 µg/mL
5 | CCN1CCCC12C1CC3CC(C1)CC2C3 (stereo not given) | > 200 | > 400 | 2.4 (≈ 10.9 µM) | > 200 | > 400 | > 400 | > 400 | > 400 | > 200 | > 400 | > 400 | ≥ 400 | ≥ 400 | > 400 | > 400 | > 200 | > 200 | > 200 | > 400 | > 200 | MIC50 (HeLa [24]): > 400 µg/mL; MIC50 (Vero [17]): > 400 µg/mL
